Experimental findings from ChEMBL document CHEMBL4007401, “Lynamicin D an antimicrobial natural product affects splicing by inducing the expression of SR protein kinase 1” (2017) are described below.

Calls of active or inactive are those of the source. No cut-off for these calls is given here.

In experiment [1] the test system is HeLa. Description: Modulation of constitutive splicing of rat insulin exons 1 to 3 pre-mRNA expressed in human HeLa cells assessed as retention of introns up to 20 uM after 24 hrs by ethidium bromide staining based agarose gel electrophoresis method.
Another experiment concerns T98G. Description: Cytotoxicity against human T98G cells assessed as cell viability at 30 uM after 48 hrs by MTT assay relative to control. The settings on record: read-out: Activity. Type of experiment: functional. The method in brief: (§1)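 Cells seeded at 10^4 per well, exposed 24 h later to lynamicin D (0-20 µM in methods; 30 µM stated in results) for 48 h. Then 4 h with 0.5 mg/ml MTT, crystals dissolved in 10% SDS in 0.01 N HCl, A570 read. Blanked against DMSO; medium-only cells = 100% viability. Means ±SE, three independent experiments.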
(Formazan colour is commonly taken as a measure of viable cells.)

In experiment [2] the test system is HeLa. Nature of the experiment: Modulation of SRPK1 pre-mRNA splicing in human HeLa cells assessed as increase in SRPK1 protein level at 10 to 30 uM after 24 hrs by Western blot method relative to control. The class given is cell-based. The method in brief: (§2)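 Lysis in 1% Triton X-100, 20 mM Hepes-KOH pH 7.5, 150 mM NaCl, 1 mM PMSF, 30 min on ice, needle-sheared, spun 13,000 g 15 min. Equal protein on 10% SDS-PAGE. Endogenous SRPK1 probed with mouse monoclonal anti-SRPK1, GAPDH as loading control, AP secondary with BCIP/NBT; SRPK1/GAPDH by densitometry.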
For orientation: A western blot detects proteins with antibodies after separation by electrophoresis.

The species entered for experiment [3] is Homo sapiens. Description: Modulation of SRPK1 pre-mRNA splicing in human T98G cells assessed as increase in SRPK1 pre-mRNA level at 10 to 30 uM after 24 hrs by RT-PCR method relative to control. The class given is cell-based. The method in brief: (§3)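 Total RNA from cells treated 24 h or control taken with TRIZOL. 1 µg reverse transcribed with random hexamers. SRPK1 amplified 27 cycles (95 °C 40 s, 66 °C 40 s, 72 °C 60 s); actin reference annealed at 60 °C. Products on 1% agarose, ethidium bromide. SRPK1/actin ratio by densitometry.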

For experiment [4], the system named is A549. Description: Modulation of SRPK1 pre-mRNA splicing in human A549 cells assessed as increase in SRPK1 pre-mRNA level at 10 to 30 uM after 24 hrs by RT-PCR method relative to control. The class given is cell-based. The method in brief:
as §3

The target of experiment [5] is SRSF protein kinase 1 (Homo sapiens) (UniProt Q96SB4). Description: Inhibition of GST-tagged SRPK1 (unknown origin) at 5 to 30 uM using GST-LBRNt (62 to 92 residues) as substrate by SDS-PAGE based autoradiography. In a few lines: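 Radioactive kinase reaction, 25 µL: 12 mM Hepes pH 7.5, 10 mM MgCl2, 25 µM ATP, 0.5 µg recombinant GST-SRPK1, 1 µg GST-LBRNt(62-92) (LBR N-terminal RS-containing fragment) as substrate. Lynamicin D 0-30 µM or SRPIN340 5 µM. Products run on 12% SDS-PAGE, Coomassie-stained and autoradiographed; incorporation measured by excising bands and scintillation counting.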

Experiment [6] concerns A549. Nature of the experiment: Modulation of constitutive splicing of rat insulin exons 1 to 3 pre-mRNA expressed in human A549 cells assessed as retention of introns up to 20 uM after 24 hrs by ethidium bromide staining based agarose gel electrophoresis method. Type of experiment: cell-based.
The test system of experiment [7] is HeLa. Description: Modulation of alternative splicing of SMN2 exons 6 to 8 pre-mRNA (unknown origin) expressed in human HeLa cells assessed as inclusion of exon-7 up to 20 uM after 24 hrs by ethidium bromide staining based agarose gel electrophoresis method. Type of experiment: cell-based. In a few lines:
(§4)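 HeLa (2 x 10exp4) transfected with 0.5 µg pSMN2 (exons 6-8) or pSRp20 (exons 3-5), or 1 µg pSVIRB (rat insulin exons 1-3). After 4 h, medium replaced with lynamicin D (0-20 µM; results cite 10, 20, 30 µM) or DMSO. RNA at 24 h, 1 µg RT, 30 PCR cycles, annealing 60 °C (SRp20 55 °C). Agarose gels; upper/lower band ratio. Means ±SE, n=3.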

Experiment [8] has as its system A549. Description: Cytotoxicity against human A549 cells assessed as cell viability at 30 uM after 48 hrs by MTT assay relative to control. Type of experiment: functional. Conditions: A549, 48 h, read-out: Activity. The method in brief: as §1
The test system of experiment [9] is HeLa. Description: Modulation of constitutive splicing of rat insulin exons 1 to 3 pre-mRNA expressed in human HeLa cells assessed as retention of introns up to 20 uM after 24 hrs by ethidium bromide staining based agarose gel electrophoresis method. The class given is cell-based. The method in brief: as §4
Experiment [10] has as its system HeLa. Nature of the experiment: Modulation of alternative splicing of SRp20 exons […] pre-mRNA (unknown origin) expressed in human HeLa cells assessed as inclusion of exon-4 up to 20 uM after 24 hrs by ethidium bromide staining based agarose gel electrophoresis method. The class given is cell-based. In a few lines: as §4
In experiment [11] the test system is HeLa. Nature of the experiment: Cytotoxicity against human HeLa cells assessed as cell viability at 30 uM after 48 hrs by MTT assay relative to control. Type of experiment: functional. Conditions: read-out: Activity. The method in brief: as §1
Experiment [12] has as its system HeLa. Nature of the experiment: Modulation of SRPK1 pre-mRNA splicing in human HeLa cells assessed as effect on intracellular localization of SRPK1 at 30 uM after 24 hrs by DAPI staining based immunofluorescence microscopic method. Type of experiment: cell-based.
The species entered for the next experiment is Rattus norvegicus. Description: Modulation of constitutive splicing of rat insulin exons 1 to 3 pre-mRNA expressed in human T98G cells assessed as retention of introns up to 20 uM after 24 hrs by ethidium bromide staining based agarose gel electrophoresis method. The class given is cell-based.
In experiment [13] the test system is HeLa. Nature of the experiment: Modulation of SRPK1 pre-mRNA splicing in human HeLa cells assessed as increase in SRPK1 pre-mRNA level at 10 to 30 uM after 24 hrs by RT-PCR method relative to control. The class given is cell-based. The method in brief: as §3
Experiment [14] in a line: Modulation of alternative splicing of SRp20 exons […] pre-mRNA (unknown origin) expressed in human T98G cells assessed as inclusion of exon-4 up to 20 uM after 24 hrs by ethidium bromide staining based agarose gel electrophoresis method. Type of experiment: cell-based.
The species entered for experiment [15] is Homo sapiens. Nature of the experiment: Modulation of SRPK1 pre-mRNA splicing in human T98G cells assessed as increase in SRPK1 protein level at 10 to 30 uM after 24 hrs by Western blot method relative to control. The class given is cell-based. In a few lines:
as §2

The next experiment relates to HeLa (Homo sapiens). Description: Modulation of alternative splicing of SRp20 exons […] pre-mRNA (unknown origin) expressed in human HeLa cells assessed as inclusion of exon-4 up to 20 uM after 24 hrs by ethidium bromide staining based agarose gel electrophoresis method.
For experiment [16], the system named is A549. Nature of the experiment: Modulation of SRPK1 pre-mRNA splicing in human A549 cells assessed as increase in SRPK1 protein level at 10 to 30 uM after 24 hrs by Western blot method relative to control. Type of experiment: cell-based. In a few lines:
as §2

SRSF protein kinase 1 (Homo sapiens), sequence (Q96SB4 whole entry, the tested form may be a part): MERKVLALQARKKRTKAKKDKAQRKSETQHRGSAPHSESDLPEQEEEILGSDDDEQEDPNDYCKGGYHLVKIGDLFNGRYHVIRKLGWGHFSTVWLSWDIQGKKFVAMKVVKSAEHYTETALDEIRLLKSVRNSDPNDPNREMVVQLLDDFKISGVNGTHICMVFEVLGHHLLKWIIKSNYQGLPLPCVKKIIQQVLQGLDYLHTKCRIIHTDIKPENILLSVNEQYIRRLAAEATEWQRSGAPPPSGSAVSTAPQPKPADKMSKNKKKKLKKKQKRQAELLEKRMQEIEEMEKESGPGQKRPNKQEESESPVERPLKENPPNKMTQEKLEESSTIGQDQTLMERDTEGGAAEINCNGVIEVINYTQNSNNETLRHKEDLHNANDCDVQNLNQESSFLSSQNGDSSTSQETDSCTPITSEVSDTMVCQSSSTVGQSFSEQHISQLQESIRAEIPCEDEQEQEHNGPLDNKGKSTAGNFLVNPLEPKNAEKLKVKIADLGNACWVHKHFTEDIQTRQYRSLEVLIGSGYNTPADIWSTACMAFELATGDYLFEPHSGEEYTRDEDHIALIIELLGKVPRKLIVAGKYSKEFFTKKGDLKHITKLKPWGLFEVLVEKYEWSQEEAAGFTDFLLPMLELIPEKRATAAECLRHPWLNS

Consider `COC(=O)c1[nH]c(C(=O)OC)c(-c2c[nH]c3ccc(Cl)cc23)c1-c1c[nH]c2ccc(Cl)cc12` [LYNAMICIN D], for which the result in the experiment with HeLa [1], in the experiment filed under Homo sapiens [3], in the experiment on A549 [4], in the experiment with A549 [6], in the experiment on HeLa [7] and in the experiment with HeLa [9] was Active. Moreover, the result (with HeLa [10]; in the experiment filed under Rattus norvegicus; in [14]; in the experiment listed under Homo sapiens [15]; in the experiment on HeLa (Homo sapiens); with A549 [16]) was Active. Further, the values for the viability at 30 µM with T98G, in the experiment on A549 [8] and in the experiment on HeLa [11] were 91%, 88% and 82%, respectively. Further, the fold change (FC) in the experiment with HeLa [2] is 1.9; with HeLa [13] it was 3. The inhibition entry in [5] is “inactive”. The outcome in the experiment with HeLa [12] was inactive.
